According to ChEMBL document CHEMBL1153852, “Steroidal lactones as inhibitors of 17beta-hydroxysteroid dehydrogenase type 5: chemical synthesis, enzyme inhibitory activity, and assessment of estrogenic and androgenic activities” (Eur J Med Chem, 2009):
Activity calls are given as the source filed them. No cut-off for these calls is given here.

Legend:
[1] = biological target: T1, Aldo-keto reductase family 1 member C3 (Homo sapiens) (UniProt P42330); experiment: Inhibition of human 17beta-HSD5 expressed in HEK293 cells assessed as enzyme-mediated transformation of [14C]-4-androstene-3,17-dione in to [14C]-testosterone at 0.3 uM after 18 hrs; assay type: cell-based
T1 sequence (whole entry): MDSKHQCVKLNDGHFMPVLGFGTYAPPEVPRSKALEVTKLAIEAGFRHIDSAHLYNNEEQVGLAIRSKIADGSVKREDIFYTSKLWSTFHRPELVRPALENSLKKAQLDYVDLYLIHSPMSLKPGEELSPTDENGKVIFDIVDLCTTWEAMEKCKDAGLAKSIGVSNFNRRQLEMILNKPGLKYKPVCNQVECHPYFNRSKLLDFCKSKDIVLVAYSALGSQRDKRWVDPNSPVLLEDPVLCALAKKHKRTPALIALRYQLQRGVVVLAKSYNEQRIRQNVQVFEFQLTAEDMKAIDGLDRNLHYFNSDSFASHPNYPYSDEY
Procedure, shortened: (§1)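 Intact HEK-293 cells stably over-expressing human 17β-HSD5, in freshly changed culture medium. [14C]-4-androstene-3,17-dione is added at 100 nM with inhibitor from an ethanolic solution; controls get ethanol only. After 18 h the conversion to [14C]-T is measured.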

[2] = biological target: T1, Aldo-keto reductase family 1 member C3 (Homo sapiens); experiment: Inhibition of human 17beta-HSD5 expressed in HEK293 cells assessed as enzyme-mediated transformation of [14C]-4-androstene-3,17-dione in to [14C]-testosterone at 3 uM after 18 hrs; assay type: cell-based; procedure, shortened: as §1
[3] = biological target: T2, Aldo-keto reductase family 1 member C3 (Homo sapiens, UniProt P42330); experiment: Inhibition of human 17beta-HSD5 expressed in HEK293 cells assessed as enzyme-mediated transformation of [14C]-4-androstene-3,17-dione in to [14C]-testosterone after 18 hrs; assay type: cell-based
T2 sequence (P42330 whole entry): T1 sequence (whole entry)
Procedure, shortened: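 Intact HEK-293 cells stably over-expressing human 17β-HSD5, in fresh culture medium. [14C]-4-androstene-3,17-dione 0.1 μM with inhibitor added in ethanol (ethanol alone as control), 18 h.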

[4] = biological target: T3, 17-beta-hydroxysteroid dehydrogenase type 2 (Homo sapiens) (UniProt P37059); experiment: Inhibition of human 17beta-HSD2 expressed in HEK293 cells assessed as enzyme-mediated transformation of [14C]-testosterone in to [14C]-4-androstene-3,17-dione at 0.1 uM; assay type: cell-based
T3 sequence (whole entry): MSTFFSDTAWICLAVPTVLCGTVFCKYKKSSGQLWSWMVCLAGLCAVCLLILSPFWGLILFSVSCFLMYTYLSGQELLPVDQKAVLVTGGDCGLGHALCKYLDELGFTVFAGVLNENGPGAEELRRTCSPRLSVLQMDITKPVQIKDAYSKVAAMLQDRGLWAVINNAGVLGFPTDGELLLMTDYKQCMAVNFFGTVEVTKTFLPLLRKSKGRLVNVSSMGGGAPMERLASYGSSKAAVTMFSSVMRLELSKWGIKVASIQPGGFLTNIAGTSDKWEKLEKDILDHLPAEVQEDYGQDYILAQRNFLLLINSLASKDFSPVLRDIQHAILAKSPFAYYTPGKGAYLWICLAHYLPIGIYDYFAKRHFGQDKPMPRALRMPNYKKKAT

[5] = biological target: T3, 17-beta-hydroxysteroid dehydrogenase type 2 (Homo sapiens); experiment: Inhibition of human 17beta-HSD2 expressed in HEK293 cells assessed as enzyme-mediated transformation of [14C]-testosterone in to [14C]-4-androstene-3,17-dione at 1 uM; assay type: cell-based
[6] = biological target: T4, 17-beta-hydroxysteroid dehydrogenase type 3 (Homo sapiens) (UniProt P37058); experiment: Inhibition of human 17beta-HSD3 expressed in HEK293 cells assessed as enzyme-mediated transformation of [14C]-4-androstene-3,17-dione in to [14C]-testosterone at 0.1 uM; assay type: cell-based
T4 sequence (whole entry): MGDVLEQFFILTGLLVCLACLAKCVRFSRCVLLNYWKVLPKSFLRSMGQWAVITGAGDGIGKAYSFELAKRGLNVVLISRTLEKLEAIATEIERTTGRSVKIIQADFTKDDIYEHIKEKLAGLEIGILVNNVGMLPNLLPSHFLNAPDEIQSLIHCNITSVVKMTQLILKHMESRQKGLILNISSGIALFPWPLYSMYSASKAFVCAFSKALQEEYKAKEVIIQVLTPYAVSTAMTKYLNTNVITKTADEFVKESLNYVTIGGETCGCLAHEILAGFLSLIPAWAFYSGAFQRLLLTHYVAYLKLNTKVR

[7] = biological target: T4, 17-beta-hydroxysteroid dehydrogenase type 3 (Homo sapiens); experiment: Inhibition of human 17beta-HSD3 expressed in HEK293 cells assessed as enzyme-mediated transformation of [14C]-4-androstene-3,17-dione in to [14C]-testosterone at 1 uM; assay type: cell-based
[8] = biological target: T5, Progesterone receptor (Rattus norvegicus) (UniProt Q63449); experiment: Binding affinity to rat uterus progesterone receptor at 0.01 uM
T5 sequence (whole entry): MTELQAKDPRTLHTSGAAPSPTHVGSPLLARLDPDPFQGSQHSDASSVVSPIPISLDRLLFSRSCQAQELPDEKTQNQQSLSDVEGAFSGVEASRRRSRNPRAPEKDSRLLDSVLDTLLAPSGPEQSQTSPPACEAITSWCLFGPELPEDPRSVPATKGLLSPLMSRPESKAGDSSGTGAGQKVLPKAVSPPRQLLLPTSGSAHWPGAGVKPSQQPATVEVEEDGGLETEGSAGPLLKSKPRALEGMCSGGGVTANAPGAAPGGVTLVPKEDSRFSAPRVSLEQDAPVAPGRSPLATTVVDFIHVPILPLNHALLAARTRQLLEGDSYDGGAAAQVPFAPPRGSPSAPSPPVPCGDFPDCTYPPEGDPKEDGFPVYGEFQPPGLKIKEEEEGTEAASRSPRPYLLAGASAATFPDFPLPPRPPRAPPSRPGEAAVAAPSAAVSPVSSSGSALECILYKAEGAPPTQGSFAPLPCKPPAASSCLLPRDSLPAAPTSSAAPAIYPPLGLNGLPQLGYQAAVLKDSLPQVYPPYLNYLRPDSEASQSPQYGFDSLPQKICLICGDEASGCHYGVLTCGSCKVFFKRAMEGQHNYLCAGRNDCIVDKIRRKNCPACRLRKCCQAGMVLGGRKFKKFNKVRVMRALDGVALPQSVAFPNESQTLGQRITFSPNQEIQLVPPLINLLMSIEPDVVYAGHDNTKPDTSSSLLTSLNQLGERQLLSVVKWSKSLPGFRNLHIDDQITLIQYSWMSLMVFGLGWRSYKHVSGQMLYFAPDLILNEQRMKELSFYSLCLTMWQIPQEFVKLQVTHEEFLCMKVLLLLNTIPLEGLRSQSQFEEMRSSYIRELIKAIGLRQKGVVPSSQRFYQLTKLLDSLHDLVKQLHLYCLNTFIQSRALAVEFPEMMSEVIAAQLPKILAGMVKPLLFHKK

[9] = biological target: T6, 17-beta-hydroxysteroid dehydrogenase type 1 (Homo sapiens) (UniProt P14061); experiment: Inhibition of human 17beta-HSD1 expressed in HEK293 cells assessed as enzyme-mediated transformation of [14C]-E1 in to [14C]-E2 at 0.1 uM; assay type: cell-based
T6 sequence (whole entry): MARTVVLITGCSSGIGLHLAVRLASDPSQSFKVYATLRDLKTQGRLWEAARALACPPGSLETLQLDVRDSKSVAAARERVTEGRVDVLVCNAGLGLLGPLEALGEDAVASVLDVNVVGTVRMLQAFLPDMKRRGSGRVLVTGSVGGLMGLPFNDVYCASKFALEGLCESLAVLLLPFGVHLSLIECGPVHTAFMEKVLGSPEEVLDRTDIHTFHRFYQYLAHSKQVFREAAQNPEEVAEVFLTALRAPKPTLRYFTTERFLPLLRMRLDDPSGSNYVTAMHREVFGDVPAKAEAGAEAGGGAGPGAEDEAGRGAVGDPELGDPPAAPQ

[10] = biological target: T6, 17-beta-hydroxysteroid dehydrogenase type 1 (Homo sapiens); experiment: Inhibition of human 17beta-HSD1 expressed in HEK293 cells assessed as enzyme-mediated transformation of [14C]-E1 in to [14C]-E2 at 1 uM; assay type: cell-based

Row | SMILES | inhibition [1] | inhibition [2] | IC50 [3] | also measured
1 | C[C@]12CC[C@@H]3c4ccc(O)cc4CC[C@H]3[C@@H]1C[C@@H]1CCCC(=O)O[C@@H]12 | 70% | 91% | 66 nM | 
2 | C[C@]12CC[C@@H]3c4ccc(O)cc4CC[C@H]3[C@@H]1CC[C@@]21CCC(=O)O1 | 47% | 79% |  | 
3 | COC1CC[C@@]2(CC[C@H]3[C@@H]4CCc5cc(O)ccc5[C@H]4CC[C@@]32C)O1 (stereo in doubt; 8) | 0% | 16% |  | 
4 | C[C@]12CC[C@@H]3c4ccc(O)cc4CC[C@H]3[C@@H]1CC[C@@]21CCCC(=O)O1 | 92% | 95% | 20 nM | Activity [4]: Active; Activity [5]: Active; inhibition [6]: 25%; inhibition [7]: 34%
5 | C[C@]12CCC(=O)CC1C(=O)C[C@@H]1[C@@H]2CC[C@@]2(C)[C@H]1CC[C@@]21CCC(=O)O1 (stereo not given in full) | 14% | 45% |  | 
6 | C[C@]12CCC(=O)C[C@@H]1CC[C@@H]1[C@@H]2CC[C@]2(C)[C@@H](O)CC[C@@H]12 |  |  |  | Activity [8]: 3%
7 | CC1CC[C@@]2(CC[C@H]3[C@@H]4CCc5cc(O)ccc5[C@H]4CC[C@@]32C)OC1=O (mixture of isomers) | 93% | 94% | 16 nM | Activity [4]: Active; Activity [5]: Active
8 | C[C@]12CCC3(CCC(=O)O3)CC1CC[C@@H]1[C@@H]2CC[C@@]2(C)[C@H]1CC[C@@]21CCC(=O)O1 (stereo not given in full) | 7% | 29% |  | 
9 | CCCC1CC[C@@]2(CC[C@H]3[C@@H]4CCc5cc(O)ccc5[C@H]4CC[C@@]32C)OC1=O (mixture of isomers) | 41% | 83% |  | 
10 | C[C@]12CC[C@@H]3c4ccc(O)cc4CC[C@H]3[C@@H]1C[C@@H]1CC(=O)O[C@@H]12 | 30% | 62% |  | 
11 | C[C@]12CC[C@@H]3c4ccc(O)cc4CC[C@H]3[C@@H]1CC[C@@]21CCC(O)O1 (mixture of isomers) | 19% | 61% |  | 
12 | C[C@]12CC[C@@H]3c4ccc(O)cc4CC[C@H]3[C@@H]1C[C@H]1CCC(=O)O[C@H]12 | 6% | 52% |  | 
13 | C=CCC1CC[C@@]2(CC[C@H]3[C@@H]4CCc5cc(O)ccc5[C@H]4CC[C@@]32C)OC1=O (mixture of isomers) | 68% | 91% | 107 nM | 
14 | C[C@]12CC[C@@H]3c4ccc(O)cc4CC[C@H]3[C@@H]1CC[C@@]21CC=CC(=O)O1 | 79% | 92% | 49 nM | 
15 | COC(=O)C1CC[C@@]2(CC[C@H]3[C@@H]4CCc5cc(O)ccc5[C@H]4CC[C@@]32C)OC1=O (mixture of isomers) | 78% | 92% | 72 nM | 
16 | C[C@]12CCC(=O)CC1CC[C@@H]1[C@@H]2CC[C@@]2(C)[C@H]1CC[C@@]21CCC(=O)O1 (stereo not given in full) | 15% | 63% |  | 
17 | CC(=O)S[C@@H]1CC2=CC(=O)CC[C@]2(C)[C@H]2CC[C@@]3(C)[C@@H](CC[C@@]34CCC(=O)O4)[C@H]12 | 27% | 57% |  | 
18 | C[C@@H]1C[C@H]2[C@@H]3CCC4=CC(=O)C=C[C@]4(C)[C@@]3(F)[C@@H](O)C[C@]2(C)[C@@]1(O)C(=O)CO |  |  |  | Activity [8]: 0%
19 | C[C@]12CC[C@@H]3c4ccc(O)cc4CC[C@H]3[C@@H]1C[C@@H]1CCC(=O)O[C@@H]12 | 55% | 85% |  | 
20 | C[C@]12CC[C@@H]3c4ccc(O)cc4CC[C@H]3[C@@H]1CC[C@]21CCC(=O)O1 | 22% | 45% |  | 
21 | CC1CC[C@@]2(CC[C@H]3[C@@H]4CCc5ccccc5[C@H]4CC[C@@]32C)OC1=O (stereo not given in full) | 91% | 94% | 6.1 nM | inhibition [9]: 21%; inhibition [10]: 21%; inhibition [6]: 25%; inhibition [7]: 64%
22 | CC1CC(=O)O[C@]2(CC[C@H]3[C@@H]4CCc5cc(O)ccc5[C@H]4CC[C@@]32C)C1 (mixture of isomers) | 88% | 94% | 19 nM | 
23 | C[C@]12CC[C@@H]3c4ccc(O)cc4CC[C@H]3[C@@H]1CC[C@@H]2O |  |  |  | Activity [8]: 6%
24 | C[C@]12CCC(=O)C=C1CC[C@@H]1[C@@H]2CC[C@]2(C)C(=O)CC[C@@H]12 | 21% | 45% |  | 
25 | COC1CC[C@@]2(CC[C@H]3[C@@H]4CCc5cc(O)ccc5[C@H]4CC[C@@]32C)O1 (stereo in doubt; 7) | 0% | 4% |  | 
26 | C[C@]12CCC(=O)C=C1CC[C@@H]1[C@@H]2CC[C@@]2(C)[C@H]1CC[C@@]21CCC(=O)O1 | 19% | 61% |  | 
27 | C[C@]12CC[C@@H]3c4ccc(O)cc4CC[C@H]3[C@@H]1CC[C@@]21CCCCC(=O)O1 | 90% | 93% | 42 nM | 
